Assay results collected from several papers.
Target: Ephrin type-A receptor 5 (EPHA5, Homo sapiens, UniProt P54756)

Cc1cnc(Nc2ccc(C(=O)N3CCC(N4CCCC4)CC3)cc2)nc1-c1cc2ccccc2s1  remaining binding (binding, competition with immobilised ligand; 1 µM): 74%
CNCc1ccccc1-c1csc([C@@H](C)Nc2nc(C)nc3cc(OC)c(OC)cc23)c1  remaining binding (cell-free assay, competition with immobilised ligand; 1 µM): 88%
COc1cnc(Nc2cccc(S(N)(=O)=O)c2)nc1N1CCN(c2ccccc2)C(=O)C1  remaining binding (binding, competition with immobilised ligand; 1 µM): 100%
C[C@H](c1cccc(C#N)c1)n1cc(Cl)cc(C(N)=O)c1=N  remaining binding (cell-free assay, competition with immobilised ligand; 1 µM): 96%
N[C@@H]1CCN(c2nccc(-c3cnn4ncccc34)n2)C1  remaining binding (binding; 1 µM): 100%
O=C(c1ccc(Nc2ncc(Cl)c(-c3ccc(Cl)s3)n2)cc1)N1CCC(N2CCCC2)CC1  remaining binding (binding, competition with immobilised ligand; 1 µM): 98%
c1cncc(-c2cccc(Nc3nccc(NC4CCCCC4)n3)c2)c1  remaining binding (binding, competition with immobilised ligand; 10 µM): 100%
CC1=C(C#N)C(c2ccc3c(c2)c(NC(=O)c2ccccc2C)nn3C)C(C#N)=C(C)N1  remaining binding (cell-free assay, competition with immobilised ligand; 1 µM): 77%
O=C(NCC1CCOCC1)c1n[nH]cc1NC(=O)c1c(F)cccc1F  remaining binding (binding, competition with immobilised ligand; 1 µM): 100%
O=C(NCCCN1CCOCC1)c1ccc(Nc2nccc(-c3cc4ccccc4s3)n2)cc1  remaining binding (binding, competition with immobilised ligand; 1 µM): 88%
CN(c1nccc(-c2cnn3ncccc23)n1)C1CC1  remaining binding (binding; 1 µM): 100%
COc1cnc(Nc2cccc(S(N)(=O)=O)c2)nc1N1CCN(c2ccccc2)CC1  remaining binding (binding, competition with immobilised ligand; 1 µM): 100%
CN(C)c1nccc(-c2cnn3ncccc23)n1  remaining binding (binding; 1 µM): 100%
FC(F)(F)Oc1cccc(-c2cnc3ccc(-c4ccncc4)nn23)c1  remaining binding (cell-free assay, competition with immobilised ligand; 5 µM): 90%
Cc1cnn2ncc(-c3ccnc(N(C)C)n3)c2c1  remaining binding (binding; 1 µM): 100%
Cc1nc(Cc2cccc(C(F)(F)F)c2)sc1-c1ccc(C(N)=O)nc1  remaining binding (cell-free assay, competition with immobilised ligand; 1 µM): 100%
F[C@@H]1CCN(c2nccc(-c3cnn4ncccc34)n2)C1  remaining binding (binding; 1 µM): 100%
CC(=O)Nc1c(C(C)=O)c(=O)n(C)c2nc(-c3ccc(Cl)cc3Cl)c(-c3ccc(Cl)cc3)cc12  remaining binding (cell-free assay, competition with immobilised ligand; 1 µM): 100%
CN(C)c1ncc(F)c(-c2cnn3ncccc23)n1  remaining binding (binding; 1 µM): 100%
CCC(=N\O)/C(C)=C/c1ccc(F)cc1  remaining binding (cell-free assay, competition with immobilised ligand; 1 µM): 64%
